In brackets after ≈: the same amount, converted by molar mass.
What was measured:
[1] = system: Eikenella corrodens; experiment: Antibacterial activity against anaerobic Bacteroides corrodens 1874; type: functional
In short: (§1)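 MIC by agar dilution following the NCCLS M11-A2 (2nd ed.) procedure for antimicrobial testing of anaerobic bacteria.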

[2] = system: Phocaeicola vulgatus; experiment: Antibacterial activity against anaerobic Bacteroides vulgatus 1211; type: functional; in short: as §1
[3] = system: Bacteroides thetaiotaomicron; experiment: Antibacterial activity against anaerobic Bacteroides thetaiotaomicron 1438; type: functional; in short: as §1
[4] = system: Prevotella melaninogenica; experiment: Antibacterial activity against anaerobic Bacteroides melaninogenicus 1856/28; type: functional; in short: as §1
[5] = system: Prevotella melaninogenica; experiment: Antibacterial activity against anaerobic Bacteroides melaninogenicus 2736; type: functional; in short: as §1
[6] = system: Bacteroides fragilis; experiment: Antibacterial activity against anaerobic Bacteroides fragilis 111; type: functional; in short: as §1
[7] = system: Bacteroides fragilis; experiment: Antibacterial activity against anaerobic Bacteroides fragilis 1877; type: functional; in short: as §1
[8] = system: Bacteroides fragilis; experiment: Antibacterial activity against anaerobic Bacteroides fragilis 1936B; type: functional; in short: as §1
[9] = system: Clostridioides difficile; experiment: Antibacterial activity against anaerobic Clostridium difficile 2994 strain; type: functional; in short: as §1
[10] = system: Clostridium perfringens; experiment: Antibacterial activity against anaerobic Clostridium perfringens 81; type: functional
In short: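 Agar dilution MIC following NCCLS document M11-A2 (Vol. 10, no. 15), the method for antimicrobial testing of anaerobic bacteria; value reported as minimum inhibitory concentration.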

[11] = system: Clostridium septicum; experiment: Antibacterial activity against anaerobic Clostridium septicum 1128; type: functional; in short: as §1
[12] = system: Escherichia coli; experiment: Antibacterial activity against aerobic Escherichia coli EC14; type: functional
In short: (§2)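 MIC by agar dilution following the NCCLS M7-A2 (2nd ed.) procedure for bacteria that grow aerobically.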

[13] = Antibacterial activity against anaerobic Eubacterium aerofaciens 1235; type: functional; conditions: Collinsella aerofaciens; in short: as §1
[14] = system: Klebsiella aerogenes; experiment: Antibacterial activity against aerobic Enterobacter aerogenes C32; type: functional; in short: as §2
[15] = Antibacterial activity against anaerobic Fusobacterium symbiosum 1470; type: functional, fusobacterium symbosium; in short: as §1
[16] = system: Fusobacterium necrophorum; experiment: Antibacterial activity against anaerobic Fusobacterium necrophorum 6054A; type: functional; in short: as §1
[17] = system: Haemophilus influenzae; experiment: Antibacterial activity against aerobic Haemophilus influenzae RES 76; type: functional; in short: as §2
[18] = system: Klebsiella pneumoniae; experiment: Antibacterial activity against aerobic Klebsiella pneumoniae X26; type: functional; in short: as §2
[19] = system: Peptostreptococcus anaerobius; experiment: Antibacterial activity against anaerobic Peptostreptococcus anaerobius 1451; type: functional; in short: as §1
[20] = Antibacterial activity against anaerobic Peptostreptococcus intermedius 1264; type: functional; in short: as §1
[21] = system: Pseudomonas aeruginosa; experiment: Antibacterial activity against aerobic Pseudomonas aeruginosa X239 strain; type: functional; in short: as §2
[22] = Antibacterial activity against anaerobic Peptococcus asaccharolyticus 1302; type: functional; conditions: Peptoniphilus asaccharolyticus; in short: as §1
[23] = system: Anaerococcus prevotii; experiment: Antibacterial activity against anaerobic Peptococcus prevoti 1281; type: functional; in short: as §1
[24] = system: Cutibacterium acnes; experiment: Antibacterial activity against anaerobic Propionibacterium acnes 79; type: functional; in short: as §1
[25] = system: Staphylococcus epidermidis; experiment: Antibacterial activity against aerobic Staphylococcus epidermidis 222; type: functional; in short: as §2
[26] = system: Streptococcus pneumoniae; experiment: Antibacterial activity against aerobic Streptococcus pneumoniae PARK; type: functional; in short: as §2
[27] = system: Staphylococcus aureus; experiment: Antibacterial activity against aerobic Staphylococcus aureus X1.1 strain; type: functional; in short: as §2

CO/N=C(\C(=O)N[C@@H]1C(=O)N2C(C(=O)O)=C(Sc3ncc(C(F)(F)F)s3)CC[C@H]12)c1csc(N)n1
MIC [1]: 128 µg/mL (≈ 233 µM) | MIC [2]: 8 µg/mL (≈ 14.6 µM) | MIC [3]: 4 µg/mL (≈ 7.29 µM) | MIC [4]: 0.125 µg/mL (≈ 0.228 µM) | MIC [5]: 32 µg/mL (≈ 58.3 µM) | MIC [6]: 128 µg/mL (≈ 233 µM) | MIC [7]: 4 µg/mL (≈ 7.29 µM) | MIC [8]: 128 µg/mL (≈ 233 µM) | MIC [9]: 0.06 µg/mL (≈ 0.109 µM) | MIC [10]: 0.06 µg/mL (≈ 0.109 µM) | MIC [11]: 0.5 µg/mL (≈ 0.911 µM) | MIC [12]: 0.25 µg/mL (≈ 0.456 µM) | MIC [13]: 16 µg/mL (≈ 29.2 µM) | MIC [14]: 0.5 µg/mL (≈ 0.911 µM) | MIC [15]: 2 µg/mL (≈ 3.65 µM) | MIC [16]: 0.25 µg/mL (≈ 0.456 µM) | MIC [17]: 0.06 µg/mL (≈ 0.109 µM) | MIC [18]: 0.03 µg/mL (≈ 0.0547 µM) | MIC [19]: 0.5 µg/mL (≈ 0.911 µM) | MIC [20]: 0.015 µg/mL (≈ 0.0273 µM) | MIC [21]: 128 µg/mL (≈ 233 µM) | MIC [22]: 0.125 µg/mL (≈ 0.228 µM) | MIC [23]: 0.5 µg/mL (≈ 0.911 µM) | MIC [24]: 0.008 µg/mL (≈ 0.0146 µM) | MIC [25]: 1 µg/mL (≈ 1.82 µM) | MIC [26]: 0.008 µg/mL (≈ 0.0146 µM) | MIC [27]: 0.25 µg/mL (≈ 0.456 µM)

CO/N=C(\C(=O)N[C@@H]1C(=O)N2C(C(=O)O)=C(Sc3ncc(S(C)(=O)=O)s3)CC[C@H]12)c1csc(N)n1
MIC [1]: > 128 µg/mL | MIC [2]: 16 µg/mL (≈ 28.6 µM) | MIC [3]: 2 µg/mL (≈ 3.58 µM) | MIC [4]: 0.125 µg/mL (≈ 0.224 µM) | MIC [5]: 32 µg/mL (≈ 57.3 µM) | MIC [6]: > 128 µg/mL | MIC [7]: 32 µg/mL (≈ 57.3 µM) | MIC [8]: > 128 µg/mL | MIC [9]: 0.125 µg/mL (≈ 0.224 µM) | MIC [10]: 0.25 µg/mL (≈ 0.448 µM) | MIC [11]: 16 µg/mL (≈ 28.6 µM) | MIC [12]: 0.06 µg/mL (≈ 0.107 µM) | MIC [13]: 32 µg/mL (≈ 57.3 µM) | MIC [14]: 0.25 µg/mL (≈ 0.448 µM) | MIC [15]: 8 µg/mL (≈ 14.3 µM) | MIC [16]: 0.008 µg/mL (≈ 0.0143 µM) | MIC [17]: 0.015 µg/mL (≈ 0.0269 µM) | MIC [18]: 0.03 µg/mL (≈ 0.0537 µM) | MIC [19]: 0.5 µg/mL (≈ 0.895 µM) | MIC [20]: 0.03 µg/mL (≈ 0.0537 µM) | MIC [21]: > 128 µg/mL | MIC [22]: 0.25 µg/mL (≈ 0.448 µM) | MIC [23]: 0.25 µg/mL (≈ 0.448 µM) | MIC [24]: 0.03 µg/mL (≈ 0.0537 µM) | MIC [25]: 1 µg/mL (≈ 1.79 µM) | MIC [26]: 0.008 µg/mL (≈ 0.0143 µM) | MIC [27]: 0.25 µg/mL (≈ 0.448 µM)

CO/N=C(\C(=O)N[C@@H]1C(=O)N2C(C(=O)O)=C(Sc3ncc(C#N)s3)CC[C@H]12)c1csc(N)n1
MIC [1]: > 128 µg/mL | MIC [2]: 16 µg/mL (≈ 31.6 µM) | MIC [3]: 4 µg/mL (≈ 7.91 µM) | MIC [4]: 0.25 µg/mL (≈ 0.494 µM) | MIC [5]: 32 µg/mL (≈ 63.3 µM) | MIC [6]: > 128 µg/mL | MIC [7]: 16 µg/mL (≈ 31.6 µM) | MIC [8]: > 128 µg/mL | MIC [9]: 0.06 µg/mL (≈ 0.119 µM) | MIC [10]: 0.25 µg/mL (≈ 0.494 µM) | MIC [11]: 1 µg/mL (≈ 1.98 µM) | MIC [12]: 0.5 µg/mL (≈ 0.989 µM) | MIC [13]: 16 µg/mL (≈ 31.6 µM) | MIC [14]: 0.5 µg/mL (≈ 0.989 µM) | MIC [15]: 2 µg/mL (≈ 3.96 µM) | MIC [16]: 0.25 µg/mL (≈ 0.494 µM) | MIC [17]: 0.125 µg/mL (≈ 0.247 µM) | MIC [18]: 0.25 µg/mL (≈ 0.494 µM) | MIC [19]: 0.5 µg/mL (≈ 0.989 µM) | MIC [20]: 0.03 µg/mL (≈ 0.0593 µM) | MIC [21]: 128 µg/mL (≈ 253 µM) | MIC [22]: 0.25 µg/mL (≈ 0.494 µM) | MIC [23]: 0.5 µg/mL (≈ 0.989 µM) | MIC [24]: 0.03 µg/mL (≈ 0.0593 µM) | MIC [25]: 1 µg/mL (≈ 1.98 µM) | MIC [26]: 0.008 µg/mL (≈ 0.0158 µM) | MIC [27]: 0.25 µg/mL (≈ 0.494 µM)

CO/N=C(\C(=O)N[C@@H]1C(=O)N2C(C(=O)O)=C(Sc3ncc([N+](=O)[O-])s3)CC[C@H]12)c1csc(N)n1
MIC [1]: 8 µg/mL (≈ 15.2 µM) | MIC [2]: 2 µg/mL (≈ 3.81 µM) | MIC [3]: ≤ 0.5 µg/mL | MIC [4]: 4 µg/mL (≈ 7.61 µM) | MIC [5]: 4 µg/mL (≈ 7.61 µM) | MIC [6]: 8 µg/mL (≈ 15.2 µM) | MIC [7]: 2 µg/mL (≈ 3.81 µM) | MIC [8]: 4 µg/mL (≈ 7.61 µM) | MIC [9]: 2 µg/mL (≈ 3.81 µM) | MIC [10]: 2 µg/mL (≈ 3.81 µM) | MIC [11]: ≤ 0.5 µg/mL | MIC [12]: 0.5 µg/mL (≈ 0.951 µM) | MIC [13]: 8 µg/mL (≈ 15.2 µM) | MIC [14]: 2 µg/mL (≈ 3.81 µM) | MIC [15]: 1 µg/mL (≈ 1.9 µM) | MIC [16]: ≤ 0.5 µg/mL | MIC [17]: 0.06 µg/mL (≈ 0.114 µM) | MIC [18]: 0.125 µg/mL (≈ 0.238 µM) | MIC [19]: ≤ 0.5 µg/mL | MIC [20]: ≤ 0.5 µg/mL | MIC [21]: > 128 µg/mL | MIC [22]: ≤ 0.5 µg/mL | MIC [23]: ≤ 0.5 µg/mL | MIC [24]: ≤ 0.5 µg/mL | MIC [25]: 0.5 µg/mL (≈ 0.951 µM) | MIC [26]: 0.008 µg/mL (≈ 0.0152 µM) | MIC [27]: 0.125 µg/mL (≈ 0.238 µM)

— ChEMBL document CHEMBL1126762, “Synthesis and anaerobic activity of novel 1-carba-1-dethiacephalosporins” (J Med Chem, 1993)
